Results reported in publication PMC5696082 (Analytical biochemistry, 2017).

Molecular target: T1, hCE3 (Homo sapiens, UniProt Q6UWW8)
T1 sequence (Q6UWW8 27-571): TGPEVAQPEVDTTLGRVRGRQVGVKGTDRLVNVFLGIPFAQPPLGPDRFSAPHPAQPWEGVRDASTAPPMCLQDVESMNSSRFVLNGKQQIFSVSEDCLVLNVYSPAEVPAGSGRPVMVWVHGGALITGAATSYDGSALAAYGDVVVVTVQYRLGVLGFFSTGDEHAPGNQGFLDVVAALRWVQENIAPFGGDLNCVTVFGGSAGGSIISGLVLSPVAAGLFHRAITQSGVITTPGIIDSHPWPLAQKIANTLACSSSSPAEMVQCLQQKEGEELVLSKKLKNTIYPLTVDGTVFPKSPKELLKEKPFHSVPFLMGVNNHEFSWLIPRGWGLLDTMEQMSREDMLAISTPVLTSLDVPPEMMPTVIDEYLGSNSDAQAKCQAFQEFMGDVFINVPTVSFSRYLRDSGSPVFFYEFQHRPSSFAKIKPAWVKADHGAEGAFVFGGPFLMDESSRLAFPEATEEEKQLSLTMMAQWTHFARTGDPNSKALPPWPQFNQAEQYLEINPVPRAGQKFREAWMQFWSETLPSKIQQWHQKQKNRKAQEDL
Experiment: Specific activity of hCE3 towards substrates
Assay type: biochemical
Procedure, shortened: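 Enzymes expressed in baculovirus-infected High Five cells: hCE1 CHAPS-solubilised from the 100,000 g pellet, then DEAE-purified; hCE2/hCE3 crude soluble fraction; FAAH crude insoluble fraction. Substrate added to 50 µM final in 100 mM sodium phosphate pH 8.0, 0.1 mg/mL BSA, 1% DMSO. Fluorescence read every 30 s for ≥10 min at 37°C. Rates corrected for estimated purity: hCE1 25%, hCE2 4%, hCE3 3.5% (3% in footnotes), FAAH 6.9%. Triplicates.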

hCE3 Specific activity (Table 3, [S] = 50 µM, 37°C, pH 8, estimated 3% purity): <1 pmol/min/µg | Hydrolysis Specific Activity (Table 6, hCE3): 1.4 ± 0.4 pmol/min/µg
SMILES: CCCCC(C)CCC(=O)Nc1ccc(OC)nc1C (centres unmarked) [4-MOMMP, N-(6-methoxy-2-methylpyridin-3-yl)-4-methyloctanamide]
